Source: ChEMBL document CHEMBL1142259, “Design and synthesis of novel potent and selective integrin alphanubeta3 antagonists--novel synthetic routes to isoquinolinone, benzoxazinone, and quinazolinone acetates” (Bioorg Med Chem Lett, 2008)
pIC50: −log10 of the molar value.

Assays:
Integrin alpha-V/beta-3 = Integrin alpha-V/beta-3 (Homo sapiens, UniProt P05106+P06756); experiment: Displacement of vitronectin from integrin alphavbeta3 receptor; format: protein-complex assay
Method in brief: (§1)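 Ligand displacement from the isolated integrin receptor: vitronectin for αvβ3 and fibrinogen for αIIbβ3. IC50 reported as the mean of three experiments. Intra-assay variation <10%; inter-assay variation < factor 2.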

[1] = Apparent permeability across human Caco-2 cells; format: ADME, cell-based
Method in brief: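 Apparent permeability coefficient (Papp) measured in Caco-2 monolayers. n = 2, intra-assay variation <20%. Papp >2e-7 cm/s is classed as medium transport and >2e-6 cm/s as high transport.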

[2] = target: Integrin alpha-5/beta-1 (Homo sapiens) (UniProt P05556+P08648); experiment: Inhibition of integrin alpha5beta1 receptor mediated cellular binding to fibronectin at 10 uM; format: protein-complex assay
[3] = target: Integrin alpha-IIb/beta-3 (Homo sapiens, UniProt P05106+P08514); experiment: Displacement of fibrinogen from integrin alpha2bbeta3 receptor; format: protein-complex assay; method in brief: as §1
Integrin alpha-IIb/beta-3, sequence (P05106 27-788 limits assumed): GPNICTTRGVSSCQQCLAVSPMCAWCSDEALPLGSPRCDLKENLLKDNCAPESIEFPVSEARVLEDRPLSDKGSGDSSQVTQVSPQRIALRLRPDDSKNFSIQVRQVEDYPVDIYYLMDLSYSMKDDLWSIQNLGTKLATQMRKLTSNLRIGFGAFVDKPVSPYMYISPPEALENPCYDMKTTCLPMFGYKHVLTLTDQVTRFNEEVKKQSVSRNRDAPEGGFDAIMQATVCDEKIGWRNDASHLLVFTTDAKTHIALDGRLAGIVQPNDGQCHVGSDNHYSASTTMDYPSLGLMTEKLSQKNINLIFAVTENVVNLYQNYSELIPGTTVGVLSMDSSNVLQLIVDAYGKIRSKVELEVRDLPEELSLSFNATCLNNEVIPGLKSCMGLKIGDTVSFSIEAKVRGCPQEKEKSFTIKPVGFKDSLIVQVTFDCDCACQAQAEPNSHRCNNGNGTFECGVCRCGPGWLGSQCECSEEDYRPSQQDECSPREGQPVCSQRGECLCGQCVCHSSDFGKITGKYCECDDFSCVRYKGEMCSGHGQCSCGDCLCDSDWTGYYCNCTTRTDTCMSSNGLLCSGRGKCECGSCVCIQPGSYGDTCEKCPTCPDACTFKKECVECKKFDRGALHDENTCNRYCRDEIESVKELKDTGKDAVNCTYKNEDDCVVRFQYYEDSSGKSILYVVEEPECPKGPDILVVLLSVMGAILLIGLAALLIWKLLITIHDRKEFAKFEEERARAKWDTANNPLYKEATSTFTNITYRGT
Integrin alpha-IIb/beta-3, sequence (P08514 32-887 limits assumed): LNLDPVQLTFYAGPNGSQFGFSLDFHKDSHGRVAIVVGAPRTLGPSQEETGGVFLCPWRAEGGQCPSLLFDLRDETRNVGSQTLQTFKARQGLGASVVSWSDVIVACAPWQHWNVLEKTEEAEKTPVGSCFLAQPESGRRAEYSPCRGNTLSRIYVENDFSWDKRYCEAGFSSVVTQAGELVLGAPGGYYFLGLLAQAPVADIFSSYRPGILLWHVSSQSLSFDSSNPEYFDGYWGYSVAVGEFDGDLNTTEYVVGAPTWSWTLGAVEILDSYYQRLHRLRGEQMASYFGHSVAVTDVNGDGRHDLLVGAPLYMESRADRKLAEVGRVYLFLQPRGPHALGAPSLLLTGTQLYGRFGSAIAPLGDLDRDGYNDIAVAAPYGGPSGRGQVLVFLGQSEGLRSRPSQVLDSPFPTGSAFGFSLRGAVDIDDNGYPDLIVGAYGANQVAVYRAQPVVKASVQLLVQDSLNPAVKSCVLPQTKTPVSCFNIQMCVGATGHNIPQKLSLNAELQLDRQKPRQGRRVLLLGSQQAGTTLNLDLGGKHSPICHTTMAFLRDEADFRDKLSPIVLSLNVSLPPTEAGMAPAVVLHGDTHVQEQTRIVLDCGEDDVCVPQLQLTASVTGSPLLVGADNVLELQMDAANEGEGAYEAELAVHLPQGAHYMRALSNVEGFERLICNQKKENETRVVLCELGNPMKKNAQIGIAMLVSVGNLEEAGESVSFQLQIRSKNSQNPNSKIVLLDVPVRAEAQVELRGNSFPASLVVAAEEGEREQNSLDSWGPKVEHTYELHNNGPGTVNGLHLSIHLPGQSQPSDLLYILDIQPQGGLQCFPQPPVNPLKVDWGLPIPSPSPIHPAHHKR
Integrin alpha-IIb/beta-3, sequence (P08514 891-1039 limits assumed): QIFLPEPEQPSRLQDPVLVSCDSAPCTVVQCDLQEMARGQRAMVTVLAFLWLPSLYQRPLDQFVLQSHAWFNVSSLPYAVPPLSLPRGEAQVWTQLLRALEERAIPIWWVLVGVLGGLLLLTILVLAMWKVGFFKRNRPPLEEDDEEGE

Integrin alpha-V/beta-3, sequence (P05106 27-788 limits assumed): as the sequence (P05106 27-788 limits assumed) above
Integrin alpha-V/beta-3, sequence (P06756 31-889 limits assumed): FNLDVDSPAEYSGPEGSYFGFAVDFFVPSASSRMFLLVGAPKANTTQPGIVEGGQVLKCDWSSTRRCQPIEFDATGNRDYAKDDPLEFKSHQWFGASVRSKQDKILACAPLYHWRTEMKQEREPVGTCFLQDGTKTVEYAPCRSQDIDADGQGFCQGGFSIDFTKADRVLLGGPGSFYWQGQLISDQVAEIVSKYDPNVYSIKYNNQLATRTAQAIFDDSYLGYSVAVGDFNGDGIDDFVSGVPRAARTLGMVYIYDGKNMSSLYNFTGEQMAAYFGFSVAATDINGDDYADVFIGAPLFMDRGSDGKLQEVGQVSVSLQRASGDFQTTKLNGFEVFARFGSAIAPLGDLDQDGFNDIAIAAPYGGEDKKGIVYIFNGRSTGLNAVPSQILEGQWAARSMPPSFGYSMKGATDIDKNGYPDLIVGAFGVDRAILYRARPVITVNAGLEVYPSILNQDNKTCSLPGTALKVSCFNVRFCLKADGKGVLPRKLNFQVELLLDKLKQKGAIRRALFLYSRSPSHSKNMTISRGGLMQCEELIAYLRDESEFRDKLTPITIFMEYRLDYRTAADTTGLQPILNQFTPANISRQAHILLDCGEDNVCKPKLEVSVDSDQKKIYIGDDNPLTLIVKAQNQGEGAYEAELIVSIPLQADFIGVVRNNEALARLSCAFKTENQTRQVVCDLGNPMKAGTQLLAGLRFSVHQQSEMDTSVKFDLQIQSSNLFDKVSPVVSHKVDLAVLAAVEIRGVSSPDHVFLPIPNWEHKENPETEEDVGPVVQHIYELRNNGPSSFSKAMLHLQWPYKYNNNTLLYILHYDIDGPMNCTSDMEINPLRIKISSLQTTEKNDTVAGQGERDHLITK
Integrin alpha-V/beta-3, sequence (P06756 891-1048 limits assumed): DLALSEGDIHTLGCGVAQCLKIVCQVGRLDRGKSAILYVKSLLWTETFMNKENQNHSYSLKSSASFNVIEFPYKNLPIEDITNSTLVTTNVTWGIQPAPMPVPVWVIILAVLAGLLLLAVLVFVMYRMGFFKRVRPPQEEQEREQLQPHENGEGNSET

| Structure (SMILES) | pIC50 (Integrin alpha-V/beta-3) | also measured |
| --- | --- | --- |
| O=C(O)CC1CCC(=O)N(CC(=O)NCc2ccc(Nc3nc4ccccc4[nH]3)cc2)c2ccccc21 (centres undefined) | 8.36 |  |
| O=C(O)CC1NC(=O)N(CC(=O)NCc2ccc(Nc3nc4ccccc4[nH]3)cc2)c2ccccc21 (centres undefined) | 7.43 |  |
| O=C(O)CC1OC(=O)N(CC(=O)NCc2ccc(Nc3nc4ccccc4[nH]3)cc2)c2ccccc21 (centres undefined) | 8.38 | Papp [1]: 3.48 ×10⁻⁶ cm/s; inhibition [2]: 8%; pIC50 [3]: < 5.00 |
| O=C(O)CC1NC(=O)N(CC(=O)NCC2CCC(Nc3nc4ccccc4[nH]3)CC2)c2ccccc21 (trans isomer) | 7.89 |  |
| O=C(O)Cc1cc(=O)n(CC(=O)NCc2ccc(Nc3nc4ccccc4[nH]3)cc2)c2ccccc12 | 7.30 |  |
| O=C(O)CC1CN(CC(=O)NCc2ccc(Nc3nc4ccccc4[nH]3)cc2)C(=O)c2ccccc21 (centres undefined) | 5.00 |  |
| O=C(O)CC1CN(CC(=O)NCC2CCC(Nc3nc4ccccc4[nH]3)CC2)C(=O)c2ccccc21 (trans isomer) | 5.00 |  |
| O=C(O)CCC1CC(=O)N(CC(=O)NCc2ccc(Nc3nc4ccccc4[nH]3)cc2)c2ccccc21 (centres undefined) | 5.30 |  |
| O=C(O)CC1CC(=O)N(CC(=O)NCC2CCC(Nc3nc4ccccc4[nH]3)CC2)c2ccccc21 (trans isomer) | 8.13 |  |
| O=C(O)CC1OC(=O)N(CC(=O)NCC2CCC(Nc3nc4ccccc4[nH]3)CC2)c2ccccc21 (centres undefined) | 9.15 | Papp [1]: 3.23 ×10⁻⁶ cm/s; inhibition [2]: 25%; pIC50 [3]: < 5.00 |
| O=C(O)CC1CC(=O)N(CC(=O)NCc2ccc(Nc3nc4ccccc4[nH]3)cc2)c2ccccc21 (centres undefined) | 7.30 |  |
| O=C(O)CC1CCN(CC(=O)NCc2ccc(Nc3nc4ccccc4[nH]3)cc2)C(=O)c2ccccc21 (centres undefined) | 6.91 |  |
| O=C(O)CCC1CC(=O)N(CC(=O)NCC2CCC(Nc3nc4ccccc4[nH]3)CC2)c2ccccc21 (centres undefined) | 7.57 |  |
| O=C(O)CC1CCN(CC(=O)NCC2CCC(Nc3nc4ccccc4[nH]3)CC2)C(=O)c2ccccc21 (centres undefined) | 7.96 |  |
| O=C(O)CCc1cc(=O)n(CC(=O)NCC2CCC(Nc3nc4ccccc4[nH]3)CC2)c2ccccc12 (trans isomer) | 6.00 |  |
| O=C(O)CCc1cc(=O)n(CC(=O)NCc2ccc(Nc3nc4ccccc4[nH]3)cc2)c2ccccc12 | 6.30 |  |
| O=C(O)Cc1cc(=O)n(CC(=O)NCC2CCC(Nc3nc4ccccc4[nH]3)CC2)c2ccccc12 (centres undefined) | 8.00 |  |
| O=C(O)CC1CCC(=O)N(CC(=O)NCC2CCC(Nc3nc4ccccc4[nH]3)CC2)c2ccccc21 (centres undefined) | 8.82 |  |
